In ChEMBL document CHEMBL3286091, “Novel N-linked aminopiperidine-based gyrase inhibitors with improved hERG and in vivo efficacy against Mycobacterium tuberculosis” (J Med Chem, 2014):
Values after ≈ are worked out from the molar mass of the structure shown. Active and inactive are the calls of the source. The calls are words filed in the database; no cut-off is given here.

Experiments:
[1] = tested on: Mycobacterium tuberculosis; test: Antimycobacterial activity against wild-type Mycobacterium tuberculosis H37Rv ATCC 27294 after 16 to 18 days by BACTEC 7H12B microdilution method; assay type: functional
[2] = molecular target: Voltage-gated inwardly rectifying potassium channel KCNH2 (Homo sapiens, UniProt Q12809); test: Inhibition of human ERG by patch clamp electrophysiological analysis
Sequence of Voltage-gated inwardly rectifying potassium channel KCNH2 (Q12809 whole entry): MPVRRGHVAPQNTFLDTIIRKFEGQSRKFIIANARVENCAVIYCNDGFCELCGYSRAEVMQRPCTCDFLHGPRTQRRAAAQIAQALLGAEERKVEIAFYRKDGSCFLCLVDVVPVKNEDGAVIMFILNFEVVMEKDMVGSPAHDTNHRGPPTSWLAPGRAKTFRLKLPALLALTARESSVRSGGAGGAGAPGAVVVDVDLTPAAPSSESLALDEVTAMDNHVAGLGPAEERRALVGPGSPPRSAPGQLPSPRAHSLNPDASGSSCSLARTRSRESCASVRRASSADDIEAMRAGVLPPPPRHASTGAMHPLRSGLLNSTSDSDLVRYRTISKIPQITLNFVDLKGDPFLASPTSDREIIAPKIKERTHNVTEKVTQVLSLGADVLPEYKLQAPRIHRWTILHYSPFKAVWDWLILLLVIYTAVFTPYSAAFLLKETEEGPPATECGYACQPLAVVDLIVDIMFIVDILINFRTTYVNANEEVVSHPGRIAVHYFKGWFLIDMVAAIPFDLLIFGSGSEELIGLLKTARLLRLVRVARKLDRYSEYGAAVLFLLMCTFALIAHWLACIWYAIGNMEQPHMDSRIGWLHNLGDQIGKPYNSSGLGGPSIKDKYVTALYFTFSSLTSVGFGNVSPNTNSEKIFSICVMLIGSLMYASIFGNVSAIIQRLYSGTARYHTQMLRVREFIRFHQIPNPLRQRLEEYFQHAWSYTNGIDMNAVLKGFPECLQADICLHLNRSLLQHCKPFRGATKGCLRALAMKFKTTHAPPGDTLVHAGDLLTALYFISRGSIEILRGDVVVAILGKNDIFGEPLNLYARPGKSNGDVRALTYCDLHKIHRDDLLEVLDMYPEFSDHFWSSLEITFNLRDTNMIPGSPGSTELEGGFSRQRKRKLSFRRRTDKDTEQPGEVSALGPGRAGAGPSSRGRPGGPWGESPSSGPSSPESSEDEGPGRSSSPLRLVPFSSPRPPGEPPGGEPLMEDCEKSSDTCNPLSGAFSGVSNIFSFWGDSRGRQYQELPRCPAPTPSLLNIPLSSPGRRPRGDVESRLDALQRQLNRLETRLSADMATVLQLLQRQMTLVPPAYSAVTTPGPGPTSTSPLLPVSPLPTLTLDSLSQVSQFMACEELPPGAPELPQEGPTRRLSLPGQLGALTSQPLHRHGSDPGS

[3] = Octanol-sodium phosphate buffer partition coefficient, log D of the compound at 10 mM at pH 7.4 by shake-flask method; assay type: physicochemical
[4] = Oral bioavailability in rat at 40 mg/kg by LC-MS/MS analysis; assay type: ADME, organism-based; details: in vivo
In short: (§1)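 Rats were dosed with the 5% dextrose (pH 4−5) formulation, 5 mg/kg iv and 40 mg/kg po. Plasma was precipitated with acetonitrile and analysed by LC−MS/MS with a carbamazepine internal standard. Parameters were derived by noncompartmental analysis.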

[5] = Apparent permeability from basolateral to apical side in human Caco2 cells; assay type: ADME, cell-based; details: Caco-2
[6] = molecular target: DNA gyrase subunit A/DNA gyrase subunit B (Mycobacterium tuberculosis (strain ATCC 25618 / H37Rv), UniProt P9WG45+P9WG47); test: Inhibition of Mycobacterium tuberculosis H37Rv DNA gyrase holoenzyme-mediated supercoiling of pBR322 DNA after 90 mins by agarose gel electrophoresis
Sequence of DNA gyrase subunit A/DNA gyrase subunit B (P9WG45 whole entry): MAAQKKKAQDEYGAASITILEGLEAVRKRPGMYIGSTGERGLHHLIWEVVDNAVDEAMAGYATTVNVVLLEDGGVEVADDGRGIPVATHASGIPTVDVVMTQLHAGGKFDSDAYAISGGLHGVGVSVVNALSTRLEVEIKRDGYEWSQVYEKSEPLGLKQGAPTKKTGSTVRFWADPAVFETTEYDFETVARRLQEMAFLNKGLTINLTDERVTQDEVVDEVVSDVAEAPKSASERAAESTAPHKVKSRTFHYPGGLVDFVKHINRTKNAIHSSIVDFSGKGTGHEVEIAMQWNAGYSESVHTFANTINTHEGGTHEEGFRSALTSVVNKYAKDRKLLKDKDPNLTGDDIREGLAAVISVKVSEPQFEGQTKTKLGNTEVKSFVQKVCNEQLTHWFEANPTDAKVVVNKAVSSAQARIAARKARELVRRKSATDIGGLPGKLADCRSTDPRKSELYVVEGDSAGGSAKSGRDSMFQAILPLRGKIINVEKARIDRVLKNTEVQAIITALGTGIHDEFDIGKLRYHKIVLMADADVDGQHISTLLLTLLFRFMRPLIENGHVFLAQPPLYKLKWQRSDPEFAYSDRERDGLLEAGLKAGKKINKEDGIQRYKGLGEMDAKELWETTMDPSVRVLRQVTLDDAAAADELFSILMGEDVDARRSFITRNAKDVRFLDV
Sequence of DNA gyrase subunit A/DNA gyrase subunit B (P9WG47 whole entry): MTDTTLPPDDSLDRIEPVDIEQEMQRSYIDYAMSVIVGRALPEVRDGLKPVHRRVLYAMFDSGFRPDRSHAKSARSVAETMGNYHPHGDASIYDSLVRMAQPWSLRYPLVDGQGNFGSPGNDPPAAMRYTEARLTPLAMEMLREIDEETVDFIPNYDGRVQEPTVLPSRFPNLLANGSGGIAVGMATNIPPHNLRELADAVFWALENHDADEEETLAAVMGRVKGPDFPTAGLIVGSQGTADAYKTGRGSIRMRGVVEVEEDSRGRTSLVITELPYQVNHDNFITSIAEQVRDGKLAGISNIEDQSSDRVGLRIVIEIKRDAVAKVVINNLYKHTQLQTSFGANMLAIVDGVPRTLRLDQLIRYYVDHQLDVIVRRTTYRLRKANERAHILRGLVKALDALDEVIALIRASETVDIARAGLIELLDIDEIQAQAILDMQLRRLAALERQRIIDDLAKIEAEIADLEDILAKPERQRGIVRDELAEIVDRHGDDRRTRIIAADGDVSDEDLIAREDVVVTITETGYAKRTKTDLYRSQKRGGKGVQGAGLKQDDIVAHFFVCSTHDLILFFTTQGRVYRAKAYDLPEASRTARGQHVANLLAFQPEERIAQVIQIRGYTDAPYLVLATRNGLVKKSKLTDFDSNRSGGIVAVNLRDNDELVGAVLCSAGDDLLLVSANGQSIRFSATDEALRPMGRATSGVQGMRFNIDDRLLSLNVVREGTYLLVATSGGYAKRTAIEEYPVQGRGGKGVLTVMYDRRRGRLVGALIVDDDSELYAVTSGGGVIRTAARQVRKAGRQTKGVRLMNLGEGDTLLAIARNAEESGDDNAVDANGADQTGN

[7] = Apparent permeability from apical to basolateral side in human Caco2 cells; assay type: ADME, cell-based; details: Caco-2
[8] = Clearance in rat at 40 mg/kg, po and 5 mg/kg, iv by LC-MS/MS analysis; assay type: ADME, organism-based; details: in vivo; in short: as §1
[9] = tested on: Mycobacterium tuberculosis; test: Bactericidal activity against Mycobacterium tuberculosis infected in human THP1 cells at 1 ug/ml for 7 days; assay type: functional, THP-1
In short: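 Adherent THP-1 macrophages infected with Mtb were exposed to compound at 1 μg/mL for 7 days at 37 °C. Kill was expressed as log reduction versus the untreated control.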

DNA gyrase subunit B = DNA gyrase subunit B (Mycobacterium smegmatis, UniProt P0C559); test: Inhibition of Mycobacterium smegmatis DNA gyrase-B ATPase activity; design: species or system Mycolicibacterium smegmatis
Sequence of DNA gyrase subunit B (P0C559 whole entry): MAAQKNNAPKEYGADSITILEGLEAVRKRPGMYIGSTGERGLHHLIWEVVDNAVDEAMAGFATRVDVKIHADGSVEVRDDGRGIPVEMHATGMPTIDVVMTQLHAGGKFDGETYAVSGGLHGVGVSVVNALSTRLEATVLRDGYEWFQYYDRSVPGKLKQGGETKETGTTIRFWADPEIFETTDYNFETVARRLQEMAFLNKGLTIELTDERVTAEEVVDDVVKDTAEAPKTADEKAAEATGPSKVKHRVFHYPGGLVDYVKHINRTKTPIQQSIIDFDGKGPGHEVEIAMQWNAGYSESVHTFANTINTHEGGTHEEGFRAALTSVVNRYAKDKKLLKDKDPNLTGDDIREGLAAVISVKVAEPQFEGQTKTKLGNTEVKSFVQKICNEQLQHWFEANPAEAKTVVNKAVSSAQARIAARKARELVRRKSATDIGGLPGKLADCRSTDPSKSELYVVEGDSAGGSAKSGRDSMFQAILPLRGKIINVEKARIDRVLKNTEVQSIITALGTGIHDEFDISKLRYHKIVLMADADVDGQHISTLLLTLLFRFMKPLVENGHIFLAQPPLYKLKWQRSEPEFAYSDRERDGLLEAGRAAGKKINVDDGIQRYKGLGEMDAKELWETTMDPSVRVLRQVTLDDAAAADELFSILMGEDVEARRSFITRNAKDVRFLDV

[10] = tested on: Mycobacterium tuberculosis; test: Antimycobacterial activity against Mycobacterium tuberculosis clinical isolates after 2 to 4 weeks by BACTEC 460 radiometric assay; assay type: functional
[11] = tested on: Mycobacterium tuberculosis; test: Bactericidal activity against Mycobacterium tuberculosis H37Rv after 10 days by time kill assay; assay type: functional, organism-based
In short: (§2)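 Time-kill in 7H9 broth with 0.2% glycerol, 0.05% Tween 80 and 10% ADC. Serial 2-fold dilutions were added to ~3 × 10^7 cfu/mL H37Rv at 37 °C. Aliquots were plated on 7H11 at days 0, 3, 7 and 10, and plates were incubated up to 28 days at 37 °C, 5% CO2, humidified. Results are given as log10 cfu per concentration.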

[12] = tested on: Mycobacterium tuberculosis; test: Bactericidal activity against Mycobacterium tuberculosis H37Rv assessed as reduction in log10CFU at 0.01 to 2 ug/ml after 10 days by time kill assay; assay type: functional; in short: as §2
[13] = Ratio of fAUC in aminobenzotriazole-pretreated Mycobacterium tuberculosis infected BALB/c mouse at 80 mg/kg, po to MIC for wild-type Mycobacterium tuberculosis H37Rv ATCC 27294
In short: (§3)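 PK was measured in infected, ABT-pretreated mice during efficacy dosing (oral, 5% dextrose pH 4−5) on day 18 or 19. Saphenous blood was taken at 5, 15 and 30 min and 1, 2, 4 and 6 h. Plasma was precipitated with acetonitrile and analysed by LC−MS/MS. AUC came from noncompartmental analysis; free AUC/MIC and %free T>MIC used the unbound fraction and MIC.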

[14] = tested on: Mycobacterium tuberculosis; test: Antimycobacterial activity against Mycobacterium tuberculosis infected in aminobenzotriazole-pretreated BALB/c mouse acute tuberculosis model assessed as reduction in bacterial burden at 80 to 160 mg/kg, po bid for 20 days; assay type: functional, organism-based
In short: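 Aerosol-infected BALB/c mice in BSL3, three per group. Treatment began 3 days (acute) or 4 weeks (chronic) after infection. ABT 100 mg/kg po in water was given 2 h before oral gavage of compound in 5% dextrose (pH 4−5 with acetic acid), 10 mL/kg, twice daily at 8 h intervals. Courses were 20 days (7 days/week) or 8 weeks (6 days/week). Lung homogenates were plated on 7H11 for cfu.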

[15] = Fraction unbound in aminobenzotriazole-pretreated BALB/c mouse plasma infected with Mycobacterium tuberculosis by LC-MS/MS analysis; assay type: ADME, cell-free
[16] = tested on: Mycobacterium tuberculosis; test: Bactericidal activity against Mycobacterium tuberculosis H37Rv at 0.01 to 2 ug/ml by time kill assay; assay type: functional, organism-based; details: TDE = time-dependent effect; in short: as §2
Mus musculus = test: fT>MIC in BALB/c mouse infected with Mycobacterium tuberculosis at 80 mg/kg, po; in short: as §3

COc1cnc2ccc(=O)n(CCN3CCC(NCc4cnc(C)c(C#N)n4)CC3)c2c1
MIC [1]: 0.5 µg/mL (≈ 1.15 µM) | IC50 [2]: 69 µM | logD at 10000 µM [3]: 0.89

COc1cc(C#N)c2ccc(=O)n(CCN3CCC(NCc4cnc(C)c(C#N)c4)CC3)c2c1
MIC [1]: 0.01 µg/mL (≈ 0.0219 µM) | bioavailability [4]: 59% | Papp B→A [5]: 4.7 ×10⁻⁶ cm/s | IC50 [2]: 2.5 µM | logD at 10000 µM [3]: 1.86 | IC50 [6]: 0.065 µM | Papp A→B [7]: 10 ×10⁻⁶ cm/s | clearance [8]: 10 mL/min/kg

COc1cnc2ccc(=O)n(CCN3CCC(NCc4cnc(OC)c(C#N)c4)CC3)c2c1
MIC [1]: 0.06 µg/mL (≈ 0.134 µM) | Papp B→A [5]: 9 ×10⁻⁶ cm/s | IC50 [2]: 12 µM | logD at 10000 µM [3]: 1.2 | Papp A→B [7]: 13 ×10⁻⁶ cm/s

COc1cnc2ccc(=O)n(CCN3CC[C@@H](NCc4cnc(C)c(C#N)c4)[C@@H](F)C3)c2c1
MIC [1]: 0.06 µg/mL (≈ 0.133 µM) | bioavailability [4]: 52% | Papp B→A [5]: 7.4 ×10⁻⁶ cm/s | LCK [9]: 1.3 | IC50 [2]: 90 µM | logD at 10000 µM [3]: 1.29 | IC50 [6]: 0.25 µM | Papp A→B [7]: 13.6 ×10⁻⁶ cm/s | clearance [8]: 42 mL/min/kg

Cc1nc(CNC2CCN(CCn3c(=O)ccc4ccc(C#N)cc43)CC2)ccc1C#N
MIC [1]: > 16 µg/mL | Papp B→A [5]: 9.1 ×10⁻⁶ cm/s | IC50 (DNA gyrase subunit B): > 100 µM | IC50 [2]: 5.3 µM | logD at 10000 µM [3]: 1.1 | IC50 [6]: > 100 µM | Papp A→B [7]: 17.1 ×10⁻⁶ cm/s

Cc1ncc(CN[C@@H]2CCN(CCn3c(=O)ccc4ccc(C#N)cc43)C[C@@H]2F)cc1C#N
MIC [1]: 0.25 µg/mL (≈ 0.562 µM) | Papp B→A [5]: 13 ×10⁻⁶ cm/s | logD at 10000 µM [3]: 1.29 | Papp A→B [7]: 14.5 ×10⁻⁶ cm/s

CC1COc2c(N3CCN(C)CC3)c(F)cc3c(=O)c(C(=O)O)cn1c23 (stereo not given) [OFLOXACIN]
MIC90 [10]: > 8 µg/mL | MIC [1]: 0.5 µg/mL (≈ 1.38 µM)

COc1cnc2ccc(=O)n(CCN3CCC(NC(=O)c4cnc(C)c(C#N)c4)CC3)c2c1
MIC [1]: 0.13 µg/mL (≈ 0.291 µM) | Papp B→A [5]: 13 ×10⁻⁶ cm/s | IC50 [2]: 74 µM | logD at 10000 µM [3]: 1.4 | Papp A→B [7]: 4.2 ×10⁻⁶ cm/s

O=C1COc2ccc(CN[C@H]3CCN(CCn4c(=O)ccc5ncc(F)cc54)C[C@H]3F)nc2N1
Activity [11]: Dose-dependent effect | log10cfu [12]: >3 | fAUC/MIC [13]: 175 | Activity [14]: Active | fraction unbound [15]: 0.44 | MIC [1]: 0.13 µg/mL (≈ 0.276 µM) | bioavailability [4]: > 100% | Papp B→A [5]: 12.3 ×10⁻⁶ cm/s | Activity [16]: tde | fT>MIC (Mus musculus): 58% | logD at 10000 µM [3]: 0.47 | IC50 [6]: 0.24 µM | Papp A→B [7]: 8.1 ×10⁻⁶ cm/s | clearance [8]: 63 mL/min/kg

Cc1ncc(CNC2CCN(CCn3c(=O)ccc4ncc(F)cc43)CC2)cc1C#N
MIC [1]: 0.25 µg/mL (≈ 0.595 µM) | Papp B→A [5]: 9.8 ×10⁻⁶ cm/s | IC50 [2]: 69 µM | logD at 10000 µM [3]: 0.81 | Papp A→B [7]: 18 ×10⁻⁶ cm/s

COc1ccc2ncc(=O)n(CCN3CCC(NCc4cnc(C)c(C#N)c4)CC3)c2n1
MIC [1]: 0.13 µg/mL (≈ 0.3 µM) | IC50 [2]: 13 µM | logD at 10000 µM [3]: 1.65

COc1cnc2ccc(=O)n(CCN3CC[C@@H](NCc4cnc(C)c(C#N)c4)[C@@H](OC)C3)c2c1
MIC [1]: 0.06 µg/mL (≈ 0.13 µM) | bioavailability [4]: 73% | Papp B→A [5]: 9.9 ×10⁻⁶ cm/s | logD at 10000 µM [3]: 0.99 | Papp A→B [7]: 11.7 ×10⁻⁶ cm/s | clearance [8]: 54 mL/min/kg

COc1cnc2ccc(=O)n(CCN3CC[C@@H](NCc4ccc5c(n4)NC(=O)CO5)[C@@H](F)C3)c2c1
MIC [1]: 0.03 µg/mL (≈ 0.0622 µM) | Papp B→A [5]: 10.8 ×10⁻⁶ cm/s | logD at 10000 µM [3]: 0.64 | Papp A→B [7]: 4.1 ×10⁻⁶ cm/s
